Data from ChEMBL document CHEMBL1155286, “Second generation of 2H-benzimidazole 1,3-dioxide derivatives as anti-trypanosomatid agents: synthesis, biological evaluation, and mode of action studies” (Eur J Med Chem, 2009).
Active and inactive are the calls of the source. The rule behind the calls is not given here.

Legend:
Trypanosoma cruzi [1] = test: Antitrypanosomal activity against Trypanosoma cruzi CL Brener trypomastigotes infected in Vero cells assessed as parasite lysis at 25 uM after 19 hrs relative to untreated control; assay type: functional
In short: (§1)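 Cell-culture trypomastigotes released from infected Vero cells (37 °C, 5% CO2, 5–7 days), collected by centrifugation and allowed 4 h at 37 °C to swim off. Supernatant parasites exposed to 10.0–50.0 μM for 2–26 h; lysis counted in a Neubauer chamber relative to untreated parasites; three independent experiments.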

Trypanosoma cruzi [2] = test: Antitrypanosomal activity against Trypanosoma cruzi CL Brener trypomastigotes infected in Vero cells assessed as parasite lysis at 50 uM after 2 hrs relative to untreated control; assay type: functional; in short: as §1
Trypanosoma cruzi [3] = test: Antitrypanosomal activity against Trypanosoma cruzi CL Brener trypomastigotes infected in Vero cells assessed as parasite lysis at 50 uM after 19 hrs relative to untreated control; assay type: functional; in short: as §1
Trypanosoma cruzi [4] = test: Antitrypanosomal activity against Trypanosoma cruzi CL Brener epimastigotes after 5 days by MTT assay; assay type: functional; conditions: 120 h, read-out: ID50
In short: (§2)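 Epimastigotes (T. cruzi strains, BHI-Tryptose + 5% FBS, 28 °C) or L. braziliensis LTB300 promastigotes (axenic RPMI + 5% FBS, 28 °C) from exponential culture in 24-well plates; compounds from DMSO stock added for 5 days. Washed in PBS, 0.4 mg/mL MTT at 37 °C for 3 h, formazan dissolved in DMSO, OD595 read. Triplicate per concentration, six growth controls; 1.0–50.0 μM dose-response, ID50 = concentration reducing absorbance ratio to 50%; three independent experiments.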

Trypanosoma cruzi [5] = test: Antitrypanosomal activity against Trypanosoma cruzi Y epimastigotes after 5 days by MTT assay; assay type: functional; conditions: 120 h, read-out: ID50; in short: as §2
Leishmania braziliensis = test: Antiparasitic activity against Leishmania braziliensis MHOM/BR/00/LTB300 after 5 days by MTT assay; assay type: functional; conditions: MHOM/BR/00/LTB300, 120 h, read-out: ID50; in short: as §2
Trypanosoma cruzi [6] = test: Antitrypanosomal activity against Trypanosoma cruzi Colombiana assessed as parasitic cytotoxicity at 25 uM after 5 days by MTT assay; assay type: functional
In short: (§3)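 Single 25 μM dose for 5 days on exponential-phase epimastigotes in BHI-Tryptose + 5% FBS, 24-well plates; MTT 0.4 mg/mL, 3 h at 37 °C after PBS wash, formazan in DMSO, OD595. PCyt = [[…] (ODd − ODdm)/(ODc − ODcm)] × 100 with medium-only blanks, compound-in-medium blanks and growth controls; three independent experiments.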

Trypanosoma cruzi [7] = test: Reduction of end products excretion levels in Trypanosoma cruzi Y epimastigotes after 2 days by [1H]NMR method; assay type: functional, organism-based
In short: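 Y-strain epimastigotes treated 2 days with 5 μM compound; culture centrifuged 1500 g, 10 min, 4 °C, parasite-free supernatant stored at −20 °C. Supernatant plus DMF internal standard and D2O run by 1H NMR with water suppression; metabolite peaks confirmed by spiking and standards, compared to untreated and parasite-free medium.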

Trypanosoma cruzi [8] = test: Antitrypanosomal activity against Trypanosoma cruzi CL Brener epimastigotes assessed as parasitic cytotoxicity at 25 uM after 5 days by MTT assay; assay type: functional; in short: as §3
Trypanosoma cruzi [9] = test: Antitrypanosomal activity against Trypanosoma cruzi Tulahuen 2 epimastigotes assessed as inhibition of parasite growth after 5 days; assay type: functional; conditions: Trypanosoma cruzi, Tulahuen 2, 120 h; read-out: ID50 (the source's name)
In short: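 Stationary-phase (10-day) Tulahuen 2 epimastigotes inoculated at 1×10^6 cells/mL in BHI-Tryptose + 5% FBS, 28 °C, drug added from DMSO stock (final DMSO ≤0.4%; control 0.4% DMSO). Growth followed as A600; inhibition from day-5 vs day-0 absorbance relative to control. ID50 = concentration reducing absorbance ratio to 50%; three independent experiments.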

Trypanosoma cruzi [10] = test: Antitrypanosomal activity against Trypanosoma cruzi CL Brener trypomastigotes infected in Vero cells assessed as parasite lysis at 5 uM after 22 hrs relative to untreated control; assay type: functional
Trypanosoma cruzi [11] = test: Antitrypanosomal activity against Trypanosoma cruzi CL Brener trypomastigotes infected in Vero cells assessed as parasite lysis at 10 uM after 2 hrs relative to untreated control; assay type: functional; in short: as §1
Trypanosoma cruzi [12] = test: Antitrypanosomal activity against Trypanosoma cruzi CL Brener trypomastigotes infected in Vero cells assessed as parasite lysis at 10 uM after 3 hrs relative to untreated control; assay type: functional; in short: as §1
Trypanosoma cruzi [13] = test: Antitrypanosomal activity against Trypanosoma cruzi CL Brener trypomastigotes infected in Vero cells assessed as parasite lysis at 10 uM after 22 hrs relative to untreated control; assay type: functional; in short: as §1
Trypanosoma cruzi [14] = test: Antitrypanosomal activity against Trypanosoma cruzi CL Brener trypomastigotes infected in Vero cells assessed as parasite lysis at 10 uM after 26 hrs relative to untreated control; assay type: functional; in short: as §1

Q: Which Activity (Trypanosoma cruzi [1]) does the source give for `CC1(C)[N+]([O-])=c2ccc(/C=C/c3ccccc3)cc2=[N+]1[O-]` here?
A: The Activity was 64%.

Q: And the Activity (Trypanosoma cruzi [2])?
A: The Activity was 32%.

Q: What about the Activity (Trypanosoma cruzi [3]) of the same compound?
A: The Activity was 100%.

Q: What about the IC50 (Trypanosoma cruzi [4]) of the same compound?
A: The IC50 was 8.5 µM.

Q: And the IC50 (Trypanosoma cruzi [5])?
A: Its IC50 is 6 µM.

Q: What about the IC50 (Leishmania braziliensis) of the same compound?
A: The IC50 was 3.5 µM.

Q: What about the Activity (Trypanosoma cruzi [6]) of the same compound?
A: Its Activity is 92.3%.

Q: And the Activity (Trypanosoma cruzi [7])?
A: Its Activity is “Active”.

Q: And the Activity (Trypanosoma cruzi [8])?
A: The Activity was 78.4%.

Q: And the IC50 (Trypanosoma cruzi [9])?
A: The IC50 was 3.4 µM.

Q: What about the Activity (Trypanosoma cruzi [10]) of the same compound?
A: Its Activity is 31%.

Q: And the Activity (Trypanosoma cruzi [11])?
A: Its Activity is 3%.

Q: What about the Activity (Trypanosoma cruzi [12]) of the same compound?
A: The Activity was 32%.

Q: What about the Activity (Trypanosoma cruzi [13]) of the same compound?
A: Its Activity is 84%.

Q: And the Activity (Trypanosoma cruzi [14])?
A: The Activity was 100%.
